Test results reported in ChEMBL document CHEMBL1129289, “Dibenzoxepinone hydroxylamines and hydroxamic acids: dual inhibitors of cyclooxygenase and 5-lipoxygenase with potent topical antiinflammatory activity” (J Med Chem, 1996).

What was measured:
Format in all cases: functional
[1] = target: T1, Polyunsaturated fatty acid 5-lipoxygenase (Rattus norvegicus, UniProt P12527); experiment: (§1) Inhibition of 5-lipoxygenase by measuring 5-HETE levels in RBL-1 cell-free supernatant
T1 sequence (P12527 whole entry): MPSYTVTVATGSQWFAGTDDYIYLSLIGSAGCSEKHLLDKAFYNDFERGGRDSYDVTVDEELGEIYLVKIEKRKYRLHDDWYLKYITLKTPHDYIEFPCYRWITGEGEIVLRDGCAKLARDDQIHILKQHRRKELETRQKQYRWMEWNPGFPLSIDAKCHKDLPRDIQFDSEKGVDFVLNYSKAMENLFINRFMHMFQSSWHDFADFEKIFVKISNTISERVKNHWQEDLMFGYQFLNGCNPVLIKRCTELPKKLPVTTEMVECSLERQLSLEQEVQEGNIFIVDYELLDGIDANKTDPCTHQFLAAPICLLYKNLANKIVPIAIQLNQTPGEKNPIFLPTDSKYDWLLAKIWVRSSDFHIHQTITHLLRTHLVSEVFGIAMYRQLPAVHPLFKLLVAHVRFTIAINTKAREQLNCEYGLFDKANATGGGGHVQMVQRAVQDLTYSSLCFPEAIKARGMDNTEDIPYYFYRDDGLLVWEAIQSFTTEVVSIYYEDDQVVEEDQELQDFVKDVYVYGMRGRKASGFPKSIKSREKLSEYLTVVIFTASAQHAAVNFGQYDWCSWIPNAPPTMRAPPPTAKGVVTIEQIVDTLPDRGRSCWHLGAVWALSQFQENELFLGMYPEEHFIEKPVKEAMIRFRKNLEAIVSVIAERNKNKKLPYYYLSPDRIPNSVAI
How it was run: (§2)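 Cell-free rat basophilic leukemia (RBL-1) supernatant, 150 µg protein per tube, in duplicate. Buffer: 35 mM NaH₂PO₄ pH 7.0, 5 µM ATP, 50 µM CaCl₂, 10 µM arachidonic acid. Compounds from DMSO stocks. Run at 37 °C for 10 min and stopped with citric acid. 5-HETE measured by radioimmunoassay against a standard curve. Percent change from control; some values given at 50 µM.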

Mus musculus [2] = experiment: Change in arachidonic acid induced oedema in mouse ear.
How it was run: (§3)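 Male CFW Swiss Webster mice, n=6. Compound or vehicle (3:7 propylene glycol:ethanol) applied topically to the right ear, 10 µL each to outer and inner surface. After 30 min, arachidonic acid 4 mg/20 µL on the right ear and vehicle on the left.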

Mus musculus [3] = experiment: Inhibition of arachidonic acid oedema in mouse ear.; how it was run: as §3
[4] = target: T2, Polyunsaturated fatty acid 5-lipoxygenase (Rattus norvegicus) (UniProt P12527); experiment: as §1; conditions: concentration not given here; how it was run: as §2
T2 sequence (whole entry): T1 sequence (P12527 whole entry)

SMILES | IC50 [1] [nM] | Change (Mus musculus [2]) [%] | Change (Mus musculus [3]) [%] | ED50 (Mus musculus [3]) [mg ear-1] | inhibition [4] [%]
CN(O)C(=O)Cc1ccc2c(c1)C(=O)c1ccccc1CO2 | 1190 | -63 |  |  | 
CC(C)Cc1ccc(C(C)C(=O)O)cc1 (configuration not stated) [IBUPROFEN] |  |  | -11 |  | 
CC(C(=O)N(C)O)c1ccc2c(c1)C(=O)c1ccccc1CO2 (configuration not stated) | 1300 | -44 |  |  | 
CC(C)N(O)C(=O)Cc1ccc2c(c1)C(=O)c1ccccc1CO2 | 1230 | -52 |  |  | 
CC(C)N(O)C(=O)CCc1ccc2c(c1)C(=O)c1ccccc1CO2 | 580 | -63 |  |  | 
CCN(O)CCc1ccc2c(c1)C(=O)c1ccccc1CO2 | 480 | -50 |  |  | 
CCN(O)CCc1ccc2c(c1)Cc1ccccc1CO2 | 320 | -50 |  |  | 
CC(Cc1ccc(O)c(O)c1)C(C)Cc1ccc(O)c(O)c1 (configuration not stated) [NORDIHYDROGUAIARETIC ACID] |  |  |  | 3.1 | 
CN(O)CCc1ccc2c(c1)C(=O)c1ccccc1CO2 |  | -46 |  |  | 
CC(=O)N(O)Cc1ccc2c(c1)C(=O)c1ccccc1CO2 | 210 | -47 |  |  | 
O=C1c2ccccc2COc2ccc(CCC(=O)N(O)C3CCCCC3)cc21 | 2000 | -14 |  |  | 
CCN(O)C(=O)C(C)c1ccc2c(c1)C(=O)c1ccccc1CO2 (configuration not stated) |  | -38 |  |  | 94
CN(O)C(=O)CCc1ccc2c(c1)C(=O)c1ccccc1CO2 | 10 | -66 |  | 0.69 | 
CCN(O)CCc1ccc2c(c1)C(O)c1ccccc1CO2 (configuration not stated) | 450 | -47 |  |  | 
CN(O)C(=O)C(C)(C)Cc1ccc2c(c1)C(=O)c1ccccc1CO2 | 660 | 29 |  |  | 
O=C(O)Cc1ccc2c(c1)C(=O)c1ccccc1CO2 [ISOXEPAC] |  |  |  | 55 | 1.5
O=C(Cc1ccc2c(c1)C(=O)c1ccccc1CO2)NO | 9000 | -19 |  |  | 
O=C(CCCCCCCCc1ccccc1)NO | 480 |  |  | 2.56 | 
O=C1c2ccccc2COc2ccc(CC(=O)N(O)C3CCCCC3)cc21 | 670 | -29 |  |  | 
CC(=O)N(O)CCc1ccc2c(c1)C(=O)c1ccccc1CO2 | 190 | -61 |  |  | 
CC(C)N(O)CCc1ccc2c(c1)C(=O)c1ccccc1CO2 | 130 | -47 |  |  | 
CON(C)C(=O)CCc1ccc2c(c1)C(=O)c1ccccc1CO2 | > 50000 | -41 |  |  | 
CN(O)C(=O)CCc1ccc2c(c1)Cc1ccccc1CO2 | 20 | -67 |  | 0.7 | 
CN(O)CCCc1ccc2c(c1)C(=O)c1ccccc1CO2 | 620 | -53 |  |  | 
COc1ccc2c(c1)c(CC(=O)O)c(C)n2C(=O)c1ccc(Cl)cc1 [INDOMETHACIN] |  |  |  | 1.63 | 
CCN(O)C(=O)Cc1ccc2c(c1)C(=O)c1ccccc1CO2 | 580 | -52 |  |  | 
CCN(O)C(=O)CCc1ccc2c(c1)C(=O)c1ccccc1CO2 | 150 | -55 |  |  | 
